Test results as given in ChEMBL document CHEMBL2440017, “Discovery of a potent, selective, and orally bioavailable histamine H3 receptor antagonist SAR110068 for the treatment of sleep-wake disorders” (Bioorg Med Chem Lett, 2013).

Tests used:
[1] = biological target: Voltage-gated inwardly rectifying potassium channel KCNH2 (Homo sapiens, UniProt Q12809); assay: Inhibition of human ERG expressed in CHO cells by patch-clamp technique; type: cell-based
Procedure, shortened: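 hERG current recorded by whole-cell patch clamp in CHO cells stably transfected with the human ERG gene.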

[2] = Oral bioavailability in Sprague-Dawley rat plasma at 10 mg/kg; type: ADME, organism-based
Procedure, shortened: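 Male Sprague–Dawley rats received 2 mg/kg i.v. (0.5 mg/mL in saline) or 10 mg/kg p.o. (1.0 mg/mL in 0.5% MC/0.2% Tween80). Plasma and brain AUC0-inf were measured, and the B/P ratio was calculated from i.v. AUC0-inf.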

[3] = biological target: Cytochrome P450 2D6 (Homo sapiens, UniProt P10635); assay: Inhibition of CYP2D6 (unknown origin); type: ADME
[4] = system: Plasma; assay: Metabolic stability in sheep plasma; type: ADME, cell-free, Ovis aries
Procedure, shortened: (§1)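 Compound stability measured in plasma of each species in vitro.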

[5] = system: Plasma; assay: Metabolic stability in rabbit plasma; type: ADME, cell-free, Oryctolagus cuniculus; procedure, shortened: as §1
[6] = Drug degradation in DMSO after 48 hrs at room temperature; type: physicochemical; details: read-out: Drug degradation
Procedure, shortened: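 Compound kept 48 h at room temperature in water, aqueous solutions of pH 1.0–7.4, DMSO, or GI-tract simulation medium. Percent degradation measured.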

Sequence of Voltage-gated inwardly rectifying potassium channel KCNH2 (Q12809 whole entry): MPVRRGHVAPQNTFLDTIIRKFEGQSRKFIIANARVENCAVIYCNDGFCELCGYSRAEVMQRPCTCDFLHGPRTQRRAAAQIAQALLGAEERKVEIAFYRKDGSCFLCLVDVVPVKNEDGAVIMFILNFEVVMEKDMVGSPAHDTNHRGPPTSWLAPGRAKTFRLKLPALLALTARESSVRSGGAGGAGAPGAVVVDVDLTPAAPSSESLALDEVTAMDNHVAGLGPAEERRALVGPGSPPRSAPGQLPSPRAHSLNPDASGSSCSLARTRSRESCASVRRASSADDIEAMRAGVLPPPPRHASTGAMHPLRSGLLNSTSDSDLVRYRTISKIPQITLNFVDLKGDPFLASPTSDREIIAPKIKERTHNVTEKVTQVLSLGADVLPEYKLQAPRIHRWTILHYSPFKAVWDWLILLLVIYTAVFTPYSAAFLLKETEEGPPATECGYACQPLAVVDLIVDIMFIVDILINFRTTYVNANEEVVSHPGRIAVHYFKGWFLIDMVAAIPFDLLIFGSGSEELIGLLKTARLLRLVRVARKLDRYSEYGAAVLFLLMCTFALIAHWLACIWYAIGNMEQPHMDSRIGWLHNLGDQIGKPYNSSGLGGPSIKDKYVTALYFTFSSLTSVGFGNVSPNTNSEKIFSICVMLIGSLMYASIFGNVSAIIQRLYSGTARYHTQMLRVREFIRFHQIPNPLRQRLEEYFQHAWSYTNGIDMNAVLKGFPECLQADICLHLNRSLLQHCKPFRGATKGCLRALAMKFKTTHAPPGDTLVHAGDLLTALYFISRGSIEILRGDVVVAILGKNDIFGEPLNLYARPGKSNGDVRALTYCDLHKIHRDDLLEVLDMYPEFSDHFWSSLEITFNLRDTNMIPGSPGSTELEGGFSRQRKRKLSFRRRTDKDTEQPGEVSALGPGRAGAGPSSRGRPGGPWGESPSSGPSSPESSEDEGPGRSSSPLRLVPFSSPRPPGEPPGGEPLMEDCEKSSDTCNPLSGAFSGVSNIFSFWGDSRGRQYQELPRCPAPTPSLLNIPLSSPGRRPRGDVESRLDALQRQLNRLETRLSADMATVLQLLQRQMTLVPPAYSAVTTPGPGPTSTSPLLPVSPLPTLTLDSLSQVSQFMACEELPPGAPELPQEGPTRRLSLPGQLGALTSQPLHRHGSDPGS
Sequence of Cytochrome P450 2D6 (P10635 whole entry): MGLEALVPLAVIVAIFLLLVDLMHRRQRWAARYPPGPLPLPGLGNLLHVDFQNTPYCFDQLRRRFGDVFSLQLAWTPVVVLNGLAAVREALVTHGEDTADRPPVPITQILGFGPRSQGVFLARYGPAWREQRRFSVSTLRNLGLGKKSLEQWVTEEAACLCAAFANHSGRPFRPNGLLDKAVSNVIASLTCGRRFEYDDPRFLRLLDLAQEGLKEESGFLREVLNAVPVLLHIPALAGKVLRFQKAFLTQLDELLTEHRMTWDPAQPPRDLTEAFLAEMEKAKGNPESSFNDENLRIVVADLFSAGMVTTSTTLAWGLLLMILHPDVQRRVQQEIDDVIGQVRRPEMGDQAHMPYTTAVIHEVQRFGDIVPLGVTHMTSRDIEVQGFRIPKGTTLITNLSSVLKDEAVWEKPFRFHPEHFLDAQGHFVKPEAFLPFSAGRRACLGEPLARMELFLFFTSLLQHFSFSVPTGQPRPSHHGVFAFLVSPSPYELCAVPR

## Cc1cc(N2CC[C@H](N3CCC[C@@H]3C)C2)ccc1NC(=O)C1CCOCC1
[1]
  IC50: 18.9 µM
[2]
  bioavailability: 80%
[3]
  inhibition (INH): Active
[4]
  Stability: Stable
[5]
  Stability: Stable
[6]
  degraded at 48 h: < 2%
